Our source for the IC50, Emax and EC50 values is ChEMBL document CHEMBL1133468, “New diarylmethylpiperazines as potent and selective nonpeptidic delta opioid receptor agonists with increased In vitro metabolic stability” (J Med Chem, 2000).

In general, IC50 refers to the concentration that inhibits the measured activity by half. What is called Emax is the maximal effect, on the per cent scale that the assay sets. As a reminder, the EC50 is the concentration at which the effect is half-maximal.

T1 sequence (P41143 whole entry): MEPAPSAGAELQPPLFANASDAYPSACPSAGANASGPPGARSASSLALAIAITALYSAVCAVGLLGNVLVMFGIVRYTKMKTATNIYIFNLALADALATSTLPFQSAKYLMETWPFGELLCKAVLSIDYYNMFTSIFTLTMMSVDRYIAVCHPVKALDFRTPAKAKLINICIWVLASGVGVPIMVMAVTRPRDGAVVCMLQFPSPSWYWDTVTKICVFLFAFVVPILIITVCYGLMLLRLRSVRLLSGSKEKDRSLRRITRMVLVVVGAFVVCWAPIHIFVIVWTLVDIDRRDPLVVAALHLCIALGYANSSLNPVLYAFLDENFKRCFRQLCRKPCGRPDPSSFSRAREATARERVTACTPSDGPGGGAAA
Chain of Kappa-type opioid receptor (P41145 whole entry): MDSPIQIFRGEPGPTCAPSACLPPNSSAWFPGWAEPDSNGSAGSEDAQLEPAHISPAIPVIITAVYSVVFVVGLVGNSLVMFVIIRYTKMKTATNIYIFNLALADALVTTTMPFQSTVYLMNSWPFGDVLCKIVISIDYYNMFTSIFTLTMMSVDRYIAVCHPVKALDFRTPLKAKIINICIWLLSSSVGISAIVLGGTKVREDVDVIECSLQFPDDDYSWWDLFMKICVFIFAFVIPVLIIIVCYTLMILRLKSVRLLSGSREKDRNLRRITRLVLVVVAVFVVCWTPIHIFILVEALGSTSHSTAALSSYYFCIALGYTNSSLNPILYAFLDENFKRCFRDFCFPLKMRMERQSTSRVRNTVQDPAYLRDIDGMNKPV
Chain of Mu-type opioid receptor (P35372 whole entry): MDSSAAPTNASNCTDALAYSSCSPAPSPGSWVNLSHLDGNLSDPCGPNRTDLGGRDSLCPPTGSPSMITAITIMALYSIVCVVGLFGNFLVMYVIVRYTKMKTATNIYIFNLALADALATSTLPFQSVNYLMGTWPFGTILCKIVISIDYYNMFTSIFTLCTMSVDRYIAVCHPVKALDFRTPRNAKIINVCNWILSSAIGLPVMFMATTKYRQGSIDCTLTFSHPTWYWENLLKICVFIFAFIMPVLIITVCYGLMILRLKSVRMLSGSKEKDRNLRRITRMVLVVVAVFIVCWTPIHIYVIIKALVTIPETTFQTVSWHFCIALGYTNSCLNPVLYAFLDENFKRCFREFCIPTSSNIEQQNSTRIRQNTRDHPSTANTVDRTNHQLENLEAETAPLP

One test addresses Mu-type opioid receptor (Homo sapiens, UniProt P35372). Kind of test: Binding affinity against cloned human Opioid receptor mu 1 using [125I]FK33824 as radioligand.
`CCN(CC)C(=O)c1ccc(C(c2cccc(OC)c2)N2CC(C)(C)NCC2C)cc1` (stereo unspecified) had an IC50 of 0.62 µM.

In the case of `C=CCN1CCN(C(c2ccccc2)c2ccc(C(=O)N(CC)CC)cc2)CC1` (stereo unspecified), the IC50 turned out to be 5.06 µM.

Regarding `CCN(CC)C(=O)c1ccc(C(c2ccc(OC)cc2)N2CCNCC2)cc1` (stereo unspecified), the IC50 was 4.54 µM.

The next test has as its target T1, Delta-type opioid receptor (Homo sapiens, UniProt P41143). Kind of test: Binding affinity against human opioid receptor delta 1 using [125I]-[D-Ala2]-deltorphin II as radioligand.
The compound `CN(C)C(=O)c1ccc(C(c2ccccc2)N2CCNCC2)cc1` (stereo unspecified) returned an IC50 of 0.0604 µM.

`CC(=O)c1ccc(C(c2ccccc2)N2CCNCC2)cc1` (stereo unspecified) had an IC50 of 1.05 µM.

On to `NC(=O)c1ccc(C(c2ccccc2)N2CCNCC2)cc1` (stereo unspecified), for which the IC50 is 0.509 µM.

Take `CCN(CC)S(=O)(=O)c1ccc(C(c2ccccc2)N2CCNCC2)cc1` (stereo unspecified): the IC50 was 0.0379 µM.

Compound `CCN(CC)Cc1ccc(C(c2ccccc2)N2CCNCC2)cc1` (stereo unspecified) had an IC50 of 0.555 µM.

`CCN(CC)C(=O)c1ccc(C(c2ccc3ncccc3c2)N2CCNCC2)cc1` (stereo unspecified): the IC50 was 0.0616 µM.

`COC(=O)c1ccc(C(c2ccccc2)N2CCNCC2)cc1` (stereo unspecified) came in with an IC50 of 0.307 µM.

Regarding `CCNC(=O)c1ccc(C(c2ccccc2)N2CCNCC2)cc1` (stereo unspecified), the IC50 turned out to be 0.175 µM.

As for `O=C(O)c1ccc(C(c2ccccc2)N2CCNCC2)cc1` (stereo unspecified), the IC50 is 0.41 µM.

Compound `CCN(CC)C(=O)c1ccc(C(c2ccnc3ccccc23)N2CCNCC2)cc1` (stereo unspecified) yielded an IC50 of 0.132 µM.

In turn, `CCC(CC)C(=O)c1ccc(C(c2ccccc2)N2CCNCC2)cc1` (stereo unspecified) registered an IC50 of 0.1 µM.

Consider `c1ccc(C(c2ccc(-c3nnn[nH]3)cc2)N2CCNCC2)cc1` (stereo unspecified), for which the IC50 was 0.25 µM.

`N#Cc1ccc(C(c2ccccc2)N2CCNCC2)cc1` (stereo unspecified): the IC50 turned out to be 1.29 µM.

In turn, `CN1CCc2cc(-c3ccc(C(c4ccccc4)N4CCNCC4)cc3)ccc2C1=O` (stereo unspecified) yielded an IC50 of 1.65 µM.

Turning to `CCN(CC)C(=O)c1ccc(C(c2ccccc2)N2CCCCC2)cc1` (stereo unspecified), the IC50 is 2.23 µM.

Regarding `CCN(CC)C(=O)c1ccc(C(c2ccccc2)N2CCOCC2)cc1` (stereo unspecified), the IC50 is more than 10 µM.

For `CC(C)(O)c1ccc(C(c2ccccc2)N2CCNCC2)cc1` (stereo unspecified), the IC50 was determined as 0.406 µM.

Turning to `CCN(CC)C(=O)c1ccc(C(c2cccc(OC)c2)N2CC(C)(C)NCC2C)cc1` (stereo unspecified), the IC50 stood at 0.00844 µM.

`C=CCN1CCN(C(c2ccccc2)c2ccc(C(=O)N(CC)CC)cc2)CC1` (stereo unspecified) came in with a half-maximal inhibitory concentration (IC50) of 0.0159 µM.

`CCN(CC)C(=O)c1ccc(C(c2ccc(OC)cc2)N2CCNCC2)cc1` (stereo unspecified) came in with an IC50 of 0.00813 µM.

Compound `CCN(CC)C(=O)c1ccc(C(c2ccccc2)N2CCN(C(C)=O)CC2)cc1` (stereo unspecified) yielded an IC50 of more than 2 µM.

A further test has as its target Kappa-type opioid receptor (Homo sapiens, UniProt P41145). Put plainly: Binding affinity against cloned human Opioid receptor kappa 1 using [125I]-D-Pro10-dynorphin A[1-11] as radioligand.
Turning to `CCN(CC)C(=O)c1ccc(C(c2cccc(OC)c2)N2CC(C)(C)NCC2C)cc1` (stereo unspecified), the IC50 was more than 10 µM.

`C=CCN1CCN(C(c2ccccc2)c2ccc(C(=O)N(CC)CC)cc2)CC1` (stereo unspecified) came in with an IC50 of 7.57 µM.

Regarding `CCN(CC)C(=O)c1ccc(C(c2ccc(OC)cc2)N2CCNCC2)cc1` (stereo unspecified), the IC50 was more than 10 µM.

System in a further test: not listed separately
Put plainly: Maximal efficacy (Emax value). In kind it is functional. A digest of the protocol: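 GTPγ35S binding on P2 membranes of HEK-293S cells stably expressing human δ receptor (9.7 pmol/mg protein). Filtration after 1 h. Stimulated binding set with 3 µM SNC-80. %Emax from 3-parameter logistic fit.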
Regarding `CCN(CC)S(=O)(=O)c1ccc(C(c2ccccc2)N2CCNCC2)cc1` (stereo unspecified), the maximum response (Emax) was 110%.

Consider `C=CCN1C[C@H](C)N([C@H](c2ccc(C(=O)N(CC)CC)cc2)c2cccc(OC)c2)C[C@H]1C`, for which the Emax is 100%.

Turning to `CCN(CC)C(=O)c1ccc(C(c2cccc(OC)c2)N2CC(C)(C)NCC2C)cc1` (stereo unspecified), the maximum response (Emax) stood at 100%.

Compound `C=CCN1CCN(C(c2ccccc2)c2ccc(C(=O)N(CC)CC)cc2)CC1` (stereo unspecified) yielded an Emax of 109%.

Regarding `CCN(CC)C(=O)c1ccc(C(c2ccc(OC)cc2)N2CCNCC2)cc1` (stereo unspecified), the Emax was 90%.

The target in a further test is T1, Delta-type opioid receptor. Put plainly: Agonist potency was measured using GTP gamma-[35S] binding assay. (Binding of GTPγS marks nucleotide exchange on a G protein.)
With `CCN(CC)S(=O)(=O)c1ccc(C(c2ccccc2)N2CCNCC2)cc1` (stereo unspecified), a half-maximal effect (EC50) was put at 0.635 µM.

As for `CCN(CC)C(=O)c1ccc(C(c2cccc(OC)c2)N2CC(C)(C)NCC2C)cc1` (stereo unspecified), the EC50 came out at 0.0104 µM.

`C=CCN1CCN(C(c2ccccc2)c2ccc(C(=O)N(CC)CC)cc2)CC1` (stereo unspecified): the EC50 turned out to be 0.033 µM.

In turn, `CCN(CC)C(=O)c1ccc(C(c2ccc(OC)cc2)N2CCNCC2)cc1` (stereo unspecified) yielded an EC50 of 0.187 µM.
